What was measured:
[1] = Inhibition of AmpC beta lactamase
[2] = Inhibition of beta lactamase TEM1
[3] = Inhibition of beta lactamase TEM30
[4] = Inhibition of AmpC beta lactamase N289A mutant
In short: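 Rates were taken at steady state after the lag phase. Ki came from progress curves with and without inhibitor (Waley method), averaged over five inhibitor concentrations giving ≥50% inhibition, each in triplicate.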

SMILES	Ki [1] [µM]	Ki [2] [µM]	Ki [3] [µM]	Ki [4] [µM]
O=C(Cc1cccs1)NCB(O)O	0.32	–	–	–
O=C(Cc1cccs1)N[C@H](B(O)O)c1ccccc1	0.035	–	–	–
CB(O)O [METHANE BORONIC ACID]	1000	–	–	–
CC(=O)OCC1=C(C(=O)O)N2C(=O)[C@@H](NC(=O)Cc3cccs3)[C@H]2SC1 [CEPHALOTHIN]	0.32	–	–	–
O=C(Cc1cccs1)N[C@H](B(O)O)c1cccc(C(=O)O)c1	0.001	0.064	7.8	0.017
CC(=O)NCB(O)O [ACETAMIDOMETHYLBORONIC ACID]	18.5	–	–	–
O=C(O)/C=C/c1cccc([C@H](NC(=O)Cc2cccs2)B(O)O)c1	–	0.106	3.8	0.0028

— ChEMBL document CHEMBL1141578, “Structure-based optimization of cephalothin-analogue boronic acids as beta-lactamase inhibitors” (Bioorg Med Chem, 2008)
